{"source": "ChEMBL document CHEMBL1122774", "about": "“Tri- and tetrapeptide analogues of kinins as potential renal vasodilators” (J Med Chem, 1984)", "key": {"Canis familiaris [1]": {"system": "Canis familiaris", "test": "In vivo percent change in canine mean arterial blood pressure (MABP) at 30 ug/Kg/min.", "type": "functional, Canis lupus familiaris", "summary_of_the_method": "(§1)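 Primary screen in anesthetized dogs (7-17 kg). Drug infused separately at 3, 30 and 300 µg/(kg min), each infusion lasting 5 min, at about 15-min intervals. Read-outs are renal blood flow, mean arterial blood pressure, heart rate, and RVR (MABP / mean RBF), as percent change. Significance thresholds are defined per number of dogs; n = 1-3 dogs.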"}, "[2]": {"test": "Ratio of ED20 of MABP (mean arterial blood pressure) to the ED15 of RVR (renal vascular resistance)", "type": "functional", "summary_of_the_method": "(§2)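 Anesthetized dogs in the secondary cumulative-infusion protocol, each dose level 5 min. Selectivity ratio is the dose giving a 20% change in mean arterial blood pressure divided by the cumulative dose lowering renal vascular resistance 15% (RVR ED15).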"}, "Canis familiaris [3]": {"system": "Canis familiaris", "test": "In vivo percent change in canine mean arterial blood pressure (MABP) at 3 ug/Kg/min.", "type": "functional, Canis lupus familiaris", "summary_of_the_method": "as §1"}, "Canis familiaris [4]": {"system": "Canis familiaris", "test": "In vivo percent change in renal blood flow at 30 ug/Kg/min.", "type": "functional, Canis lupus familiaris, Kidney", "summary_of_the_method": "as §1"}, "Canis familiaris [5]": {"system": "Canis familiaris", "test": "In vivo percent change in canine mean arterial blood pressure (MABP) at 300 ug/Kg/min.", "type": "functional, Canis lupus familiaris", "summary_of_the_method": "as §1"}, "Canis familiaris [6]": {"system": "Canis familiaris", "test": "In vivo percent change in canine renal vascular resistance (RVR) at 3 ug/Kg/min.", "type": "functional, Canis lupus familiaris", "summary_of_the_method": "as §1"}, "Canis familiaris [7]": {"system": "Canis familiaris", "test": "In vivo percent change in canine renal blood flow (RBF) at 300 ug/Kg/min.", "type": "functional, Canis lupus familiaris, Kidney", "summary_of_the_method": "as §1"}, "[8]": {"test": "Average max percent decrease in RVR (renal vascular resistance) was determined", "summary_of_the_method": "(§3)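 Secondary protocol in anesthetized dogs. Drug given as iv infusion at progressively increasing rates, each dose level for 5 min. The maximum effect is taken as the largest percent decrease in renal vascular resistance (RVR) reached with the compound. RVR is calculated as mean arterial blood pressure / mean renal blood flow.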"}, "Canis familiaris [9]": {"system": "Canis familiaris", "test": "Renal vasodilator activity in anesthetized dogs was determined as percent change in heart rate (HR) at 30 ug/Kg/min", "type": "functional, Canis lupus familiaris", "summary_of_the_method": "as §1"}, "Canis familiaris [10]": {"system": "Canis familiaris", "test": "In vivo percent change in canine heart rate at 300 ug/Kg/min.", "type": "functional, Canis lupus familiaris", "summary_of_the_method": "as §1"}, "Canis familiaris [11]": {"system": "Canis familiaris", "test": "In vivo percent change in canine renal blood flow (RBF) at 3 ug/Kg/min.", "type": "functional, Canis lupus familiaris, Kidney", "summary_of_the_method": "as §1"}, "Canis familiaris [12]": {"system": "Canis familiaris", "test": "Compound was evaluated for renal vasodilator activity and represented as ED15 (intravenous administration)", "type": "functional", "settings": "Canis lupus familiaris", "summary_of_the_method": "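Secondary protocol in anesthetized dogs with iv infusion at progressively increasing rates, each level infused 5 min. Potency is the cumulative dose (µg/kg) that lowered renal vascular resistance (MABP / mean RBF) by 15%. Minimum change needed for significance (p = 0.95) is 16% for RVR.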"}, "Canis familiaris [13]": {"system": "Canis familiaris", "test": "In vivo percent change in canine heart rate at 3 ug/Kg/min.", "type": "functional, Canis lupus familiaris", "summary_of_the_method": "as §1"}, "Canis familiaris [14]": {"system": "Canis familiaris", "test": "Renal vasodilator activity in anesthetized dogs and percent change in renal vascular resistance (RVR) was determined at 30 ug/Kg/min", "type": "functional, Canis lupus familiaris", "summary_of_the_method": "as §1"}, "[15]": {"test": "Ratio of ED30 of iliac vascular resistant (IVR) to the ED15 of RVR (renal vascular resistance)", "type": "functional", "summary_of_the_method": "(§4)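 Anesthetized dogs in the secondary cumulative-infusion protocol, each dose level 5 min. Selectivity ratio is the dose giving a 30% change in iliac vascular resistance divided by the RVR ED15, the cumulative dose decreasing renal vascular resistance by 15%.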"}, "Canis familiaris [16]": {"system": "Canis familiaris", "test": "In vivo percent change in canine renal vascular resistance (RVR) at 300 ug/Kg/min.", "type": "functional, Canis lupus familiaris", "summary_of_the_method": "as §1"}, "Canis familiaris [17]": {"system": "Canis familiaris", "test": "In vivo percent change in canine heart rate at 30 ug/Kg/min.", "type": "functional, Canis lupus familiaris", "summary_of_the_method": "as §1"}, "Canis familiaris [18]": {"system": "Canis familiaris", "test": "Renal vasodilator activity in anesthetized dogs and percent change in renal vascular resistance (RVR) was determined at 300 ug/Kg/min", "type": "functional, Canis lupus familiaris", "summary_of_the_method": "as §1"}, "[19]": {"test": "Ratio of ED20 of MABP (mean arterial blood pressure) to the ED15 of RVR ( renal vascular resistance).", "type": "functional", "summary_of_the_method": "as §2"}, "[20]": {"test": "Ratio of ED30 of iliac vascular resistant (IVR) to the ED15 of RVR(renal vascular resistance)", "type": "functional", "summary_of_the_method": "as §4"}, "Canis familiaris [21]": {"system": "Canis familiaris", "test": "Renal vasodilator activity in anesthetized dogs and percent change in heart rate (HR) was determined at 300 ug/Kg/min", "type": "functional, Canis lupus familiaris", "summary_of_the_method": "as §1"}, "[22]": {"test": "Average max percent decrease in RVR (renal vascular resistance) was determined.", "summary_of_the_method": "as §3"}}, "note": "Where “and” joins values, the source holds several entries; their conditions need not be identical. Equal values may be shown once. Square brackets hold non-standard residues; d marks the D form. Peptide text beside a SMILES is read from it. * marks the point of attachment. ξ: configuration not given here. Butanoyl(4-(4-HOPh)) = O=C(CCCc1ccc(O)cc1)*; ξαMeF = CC(N)(Cc1ccccc1)C(=O)O", "data": [{"molecule": "CC(Cc1ccccc1)(NC(=O)[C@@H]1CCCN1C(=O)CCCc1ccc(O)cc1)C(=O)NCC(=O)N1CCC[C@H]1C(=O)O", "note": "(some centres undefined) ({Butanoyl(4-(4-HOPh))}-P[ξαMeF]GP-OH)", "values": [{"measurement": "Change", "setting": "Canis familiaris [1]", "result": -9, "unit": "%"}, {"measurement": "Ratio", "setting": "[2]", "result": ">1226"}, {"measurement": "Change", "setting": "Canis familiaris [3]", "result": -5, "unit": "%"}, {"measurement": "Change", "setting": "Canis familiaris [4]", "result": 16, "unit": "%"}, {"measurement": "Change", "setting": "Canis familiaris [5]", "result": -6, "unit": "%"}, {"measurement": "Change", "setting": "Canis familiaris [6]", "result": -18, "unit": "%"}, {"measurement": "Change", "setting": "Canis familiaris [7]", "result": 14, "unit": "%"}, {"measurement": "Decrease", "setting": "[8]", "result": 20, "unit": "%"}, {"measurement": "Change", "setting": "Canis familiaris [9]", "result": 10, "unit": "%"}, {"measurement": "Change", "setting": "Canis familiaris [10]", "result": 6, "unit": "%"}, {"measurement": "Change", "setting": "Canis familiaris [11]", "result": 17, "unit": "%"}, {"measurement": "ED15", "setting": "Canis familiaris [12]", "result": 4.9, "unit": "µg/kg"}, {"measurement": "Change", "setting": "Canis familiaris [13]", "result": 6, "unit": "%"}, {"measurement": "Change", "setting": "Canis familiaris [14]", "result": -21, "unit": "%"}, {"measurement": "Ratio", "setting": "[15]", "result": "> 1230"}, {"measurement": "Change", "setting": "Canis familiaris [16]", "result": -17, "unit": "%"}]}, {"molecule": "CC(Cc1ccccc1)(NC(=O)[C@@H]1CCCN1C(=O)CCCc1ccc(O)cc1)C(=O)NCCCN.Cl", "note": "(some centres undefined)", "values": [{"measurement": "Change", "setting": "Canis familiaris [1]", "result": 3, "unit": "%"}, {"measurement": "Change", "setting": "Canis familiaris [3]", "result": -0.7, "unit": "%"}, {"measurement": "Change", "setting": "Canis familiaris [4]", "result": 4.3, "unit": "%"}, {"measurement": "Change", "setting": "Canis familiaris [5]", "result": -1.4, "unit": "%"}, {"measurement": "Change", "setting": "Canis familiaris [6]", "result": 4, "unit": "%"}, {"measurement": "Change", "setting": "Canis familiaris [7]", "result": 11.7, "unit": "%"}, {"measurement": "Change", "setting": "Canis familiaris [17]", "result": 1.3, "unit": "%"}, {"measurement": "Change", "setting": "Canis familiaris [10]", "result": 8, "unit": "%"}, {"measurement": "Change", "setting": "Canis familiaris [11]", "result": 3.3, "unit": "%"}, {"measurement": "Change", "setting": "Canis familiaris [13]", "result": 0.7, "unit": "%"}, {"measurement": "Change", "setting": "Canis familiaris [14]", "result": -4.7, "unit": "%"}, {"measurement": "Change", "setting": "Canis familiaris [18]", "result": -11.3, "unit": "%"}]}, {"molecule": "H-RPPGFSPFR-OH [BRADYKININ]", "values": [{"measurement": "Ratio", "setting": "[19]", "result": "7 and 8"}, {"measurement": "ED15", "setting": "Canis familiaris [12]", "result": 2.8, "unit": "µg/kg"}, {"measurement": "Ratio", "setting": "[20]", "result": 25}]}, {"molecule": "COc1ccc(CC(C)(NC(=O)[C@@H]2CCCN2C(=O)CCCc2ccc(O)cc2)C(=O)N[C@@H](CCCN=C(N)N)C(=O)O)cc1OC", "note": "(some centres undefined)", "values": [{"measurement": "Ratio", "setting": "[19]", "result": ">12"}, {"measurement": "Change", "setting": "Canis familiaris [1]", "result": -7.7, "unit": "%"}, {"measurement": "Change", "setting": "Canis familiaris [3]", "result": -2.7, "unit": "%"}, {"measurement": "Change", "setting": "Canis familiaris [4]", "result": 18, "unit": "%"}, {"measurement": "Change", "setting": "Canis familiaris [5]", "result": -32, "unit": "%"}, {"measurement": "Change", "setting": "Canis familiaris [6]", "result": -6.7, "unit": "%"}, {"measurement": "Change", "setting": "Canis familiaris [7]", "result": 29.5, "unit": "%"}, {"measurement": "Change", "setting": "Canis familiaris [17]", "result": 6.3, "unit": "%"}, {"measurement": "Change", "setting": "Canis familiaris [21]", "result": 16, "unit": "%"}, {"measurement": "Change", "setting": "Canis familiaris [11]", "result": 4.3, "unit": "%"}, {"measurement": "ED15", "setting": "Canis familiaris [12]", "result": 506, "unit": "µg/kg"}, {"measurement": "Change", "setting": "Canis familiaris [13]", "result": 1.7, "unit": "%"}, {"measurement": "Change", "setting": "Canis familiaris [14]", "result": -21.3, "unit": "%"}, {"measurement": "Decrease", "setting": "[22]", "result": 31, "unit": "%"}, {"measurement": "Ratio", "setting": "[15]", "result": "> 12"}, {"measurement": "Change", "setting": "Canis familiaris [16]", "result": -44.5, "unit": "%"}]}, {"molecule": "CC(Cc1ccccc1)(NC(=O)[C@@H]1CCCN1C(=O)CCCc1ccccc1)C(=O)N1CCC[C@H]1C(=O)O", "note": "(some centres undefined)", "values": [{"measurement": "Change", "setting": "Canis familiaris [1]", "result": 0, "unit": "%"}, {"measurement": "Change", "setting": "Canis familiaris [3]", "result": 0.5, "unit": "%"}, {"measurement": "Change", "setting": "Canis familiaris [4]", "result": 2, "unit": "%"}, {"measurement": "Change", "setting": "Canis familiaris [5]", "result": 1, "unit": "%"}, {"measurement": "Change", "setting": "Canis familiaris [6]", "result": -8, "unit": "%"}, {"measurement": "Change", "setting": "Canis familiaris [7]", "result": 4, "unit": "%"}, {"measurement": "Change", "setting": "Canis familiaris [17]", "result": 0, "unit": "%"}, {"measurement": "Change", "setting": "Canis familiaris [10]", "result": -2, "unit": "%"}, {"measurement": "Change", "setting": "Canis familiaris [11]", "result": 3, "unit": "%"}, {"measurement": "Change", "setting": "Canis familiaris [13]", "result": 0, "unit": "%"}, {"measurement": "Change", "setting": "Canis familiaris [14]", "result": -2, "unit": "%"}, {"measurement": "Change", "setting": "Canis familiaris [18]", "result": -3, "unit": "%"}]}]}
